Usually IC50 stands for the point on the concentration scale where inhibition reaches its midpoint. A low value points to higher potency.

Assay [1] relates to Leishmania amazonensis. Briefly: Effect on free sterol compositions of leishmania mexicana amazonensis promastigotes at a concentration of 0.1 uM. It counts as functional. Put shortly: (§1)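 L. mexicana amazonensis promastigotes grown in LIT medium with lactalbumin and 10% fetal calf serum at 26 °C without agitation; cultures started at 2 × 10⁶ cells/mL, drug added at 0.5–1 × 10⁷ cells/mL. Total lipids extracted, split into neutral and polar fractions by silicic acid chromatography, sterols analysed by gas-liquid chromatography; read-out is % 24-alkylated vs 24-nonalkylated sterols.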

The subject of assay [2] is Leishmania amazonensis. Briefly: In vitro inhibitory concentration against Leishmania amazonensis promastigotes. The format is functional, organism-based. The method in brief:
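L. amazonensis MHOM/BR/75/Josefa promastigotes (mouse-passaged) in Warren's medium with 10% fetal bovine serum at 25 °C; exponential-phase cells incubated with compound 96 h, counted by Neubauer hemocytometer. IC₅₀ from I = Imax·C/(IC₅₀+C), Imax 100%.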

The test system of assay [3] is Leishmania amazonensis. As to the kind of experiment: In vitro inhibitory concentration against Leishmania amazonensis intracellular amastigotes. The format is functional, organism-based. Put shortly: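 Swiss mouse peritoneal macrophages adhered 24 h at 37 °C, 5% CO₂, infected with stationary-phase L. amazonensis promastigotes (1:10) at 35 °C for 2 h, washed, held 24 h drug-free, then exposed to compound for 96 h. Bouin-fixed, Giemsa-stained; percentage of infected cells scored, IC₅₀ from hyperbolic inhibition function I = Imax·C/(IC₅₀+C).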

The subject of another assay is Leishmania donovani. Briefly: In vitro inhibitory concentration against Leishmania donovani intracellular amastigotes. It counts as functional, organism-based. The method in brief:
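CD1 mouse starch-induced peritoneal macrophages in RPMI1640 + 10% HIFCS, 37 °C, 5% CO₂, infected with hamster-spleen L. donovani MHOM/ET/67/L82 amastigotes (5:1); after 24 h drug exposure for 5 days, overlay replaced day 3, top concentration 30 μg/mL, quadruplicates. Methanol-fixed, Giemsa-stained, scored microscopically; ED₅₀ by curve fitting; Pentostam positive control.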

Assay [4] in a line: Evaluated for its toxicity against KB cells. It counts as cell-based. Conditions: Homo sapiens. The method in brief:
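KB cells seeded at 4 × 10⁴/mL in RPMI 1640 + 10% HIFCS, 24 h at 37 °C, 5% CO₂, then exposed to 300, 30, 3 and 0.3 μg/mL in triplicate for 72 h; podophyllotoxin positive control. AlamarBlue added for 2–4 h, fluorescence at EX/EM 530/585 nm; ED₅₀ relative to blanks and untreated controls.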

Assay [5] is described as follows: In vitro inhibitory concentration against Trypanosoma cruzi epimastigotes. It counts as functional. Put shortly: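 T. cruzi Y strain epimastigotes in liver infusion tryptose medium with 10% fetal bovine serum at 28 °C; exponential-phase parasites incubated with compound 96 h, counted by Neubauer hemocytometer. IC₅₀ from I = Imax·C/(IC₅₀+C), Imax 100%.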
Assay [6] in a line: In vitro inhibitory concentration against Trypanosoma cruzi intracellular amastigotes. The format is functional, cell-based.
For assay [7], the system named is Leishmania amazonensis. As to the kind of experiment: Effect of compound on free sterol compositions of leishmania mexicana amazonensis promastigotes at a concentration of 0.01 uM. The format is functional. The method in brief: as §1
Assay [8] has as its system Leishmania amazonensis. Briefly: (§2) Effect of compound on free sterol compositions of leishmania mexicana amazonensis promastigotes at a concentration of 0.1 uM. It counts as functional. The method in brief:
as §1

Assay [9] has as its system Leishmania amazonensis. The description is as §2. The format is functional. The method in brief: as §1
This is another data set of the same source.

Assay [10] concerns Leishmania amazonensis. Briefly: Effect of compound on free sterol composition of leishmania mexicana amazonensis promastigotes at a concentration of 0 uM,. The format is functional. Put shortly: as §1
Assay [11] has as its system Leishmania amazonensis. Briefly: Effect of compound on free sterol compositions of leishmania mexicana amazonensis promastigotes at a concentration of 1.0 uM. It counts as functional. The method in brief:
as §1

Structures are written as SMILES. Where “and” joins values, the source holds several entries; their conditions need not be identical. Identical values can stand only once.

As to `CC(O)(c1cccnc1)[C@H]1CC[C@H]2[C@@H]3CCC4C[C@@H](O[Si](C)(C)C(C)(C)C)CC[C@]4(C)[C@H]3CC[C@]12C` (some centres undefined), the Effect with Leishmania amazonensis [1] is reported as 6.6%. Further, the IC50 is 1750 nM in the assay on Leishmania amazonensis [2]; 1500 nM in the assay on Leishmania amazonensis [3]; 13.9 µM in the assay on Leishmania donovani; greater than 586 µM in assay [4]; 1200 nM in assay [5]; 51.2 µM in assay [6].
Regarding `CCC(=O)N1CCCC(C(C)(O)[C@H]2CC[C@H]3[C@@H]4CCC5C[C@@H](O[Si](C)(C)C(C)(C)C)CC[C@]5(C)[C@H]4CC[C@]23C)C1` (some centres undefined), the half-inhibitory concentration (IC50) in the assay on Leishmania amazonensis [2] was 1210 nM; in the assay with Leishmania amazonensis [3] it was 1000 nM; in the assay on Leishmania donovani it was greater than 52 µM; in assay [4] it was greater than 520 µM; in assay [5] it was 600 nM; in assay [6], greater than 52 µM.
Turning to `CC(O)(c1cccnc1)[C@H]1CC[C@H]2[C@@H]3CCC4C[C@@H](O)CC[C@]4(C)[C@H]3CC[C@]12C` (some centres undefined), the Effect in the assay on Leishmania amazonensis [1] is 3.1% and 4.1% and 11.1%; in the assay on Leishmania amazonensis [7] it was 4.7%; in the assay on Leishmania amazonensis [8], 12.4%; in the assay with Leishmania amazonensis [9] it was 41.9%. The IC50 in the assay with Leishmania amazonensis [2] is 4240 nM; in the assay with Leishmania amazonensis [3], 3000 nM; with Leishmania donovani it was 23.4 µM; in assay [4], greater than 755 µM; in assay [5], 620 nM; in [6] it was 13.3 µM.
For `CC(O)(C1CCCCN1)[C@H]1CC[C@H]2[C@@H]3CCC4C[C@@H](O[Si](C)(C)C(C)(C)C)CC[C@]4(C)[C@H]3CC[C@]12C` (some centres undefined), the IC50 was 1090 nM with Leishmania amazonensis [2]; 20 nM with Leishmania amazonensis [3]; greater than 58 µM in the assay on Leishmania donovani; greater than 579 µM in assay [4]; 600 nM in assay [5]; 50 µM in assay [6]. Further, the Effect in the assay on Leishmania amazonensis [8] is on record as 8.5%; in the assay on Leishmania amazonensis [9], less than 1%.
In the case of `CC(O)(C1CCCCN1)[C@H]1CC[C@H]2[C@@H]3CCC4C[C@@H](O)CC[C@]4(C)[C@H]3CC[C@]12C` (some centres undefined), the figures for the Effect in the assay on Leishmania amazonensis [10], in the assay with Leishmania amazonensis [8] and with Leishmania amazonensis [9] were 9.8%, 11.1% and 64.2%, respectively. The IC50 in the assay with Leishmania amazonensis [2] came out at 100 nM; in the assay on Leishmania amazonensis [3], 10 nM; in the assay with Leishmania donovani it was 8.9 µM; in assay [4], 11.9 µM; in [5], 940 nM; in assay [6] it was 7.4 µM.
As for `CC(O)(C1CCCNC1)[C@H]1CC[C@H]2[C@@H]3CCC4C[C@@H](O)CC[C@]4(C)[C@H]3CC[C@]12C` (some centres undefined), the IC50 is 4.8 µM in the assay with Leishmania donovani, 29.2 µM in assay [4] and 18 µM in [6]. Besides, the Effect is 13.1% in the assay with Leishmania amazonensis [8] and 63.7% in the assay on Leishmania amazonensis [9].
As for `CCC(=O)N1CCCCC1C(C)(O)[C@H]1CC[C@H]2[C@@H]3CCC4C[C@@H](O[Si](C)(C)C(C)(C)C)CC[C@]4(C)[C@H]3CC[C@]12C` (some centres undefined), the IC50 in the assay with Leishmania amazonensis [2] was 10300 nM; with Leishmania amazonensis [3], 8000 nM; in the assay with Leishmania donovani it was greater than 52 µM; in assay [4], greater than 520 µM; in assay [5], 1000 nM; in assay [6] it was greater than 52 µM.
In the case of `CC(O)(c1ccncc1Cl)[C@H]1CC[C@H]2[C@@H]3CCC4C[C@@H](O[Si](C)(C)C(C)(C)C)CC[C@]4(C)[C@H]3CCC12C` (some centres undefined), the IC50 in the assay with Leishmania donovani was greater than 55 µM; in assay [4], 234 µM; in assay [6], greater than 55 µM.
For the compound `CC(O)(c1ccncc1)[C@H]1CC[C@H]2[C@@H]3CCC4C[C@@H](O)CC[C@]4(C)[C@H]3CC[C@]12C` (some centres undefined), the half-inhibitory concentration (IC50) worked out at 3410 nM in the assay on Leishmania amazonensis [2]; 3000 nM in the assay on Leishmania amazonensis [3]; 11.3 µM in the assay with Leishmania donovani; 30.7 µM in assay [4]; 680 nM in assay [5]; 35 µM in [6].
`CC(O)(c1ccncc1Cl)[C@H]1CC[C@H]2[C@@H]3CCC4C[C@@H](O)CC[C@]4(C)[C@H]3CC[C@]12C` (some centres undefined): the IC50 in the assay on Leishmania donovani is greater than 69 µM; in assay [4] it was less than 0.7 µM; in [6] it was 50 µM.
On to `CC(O)(c1ccccn1)[C@H]1CC[C@H]2[C@@H]3CCC4C[C@@H](O)CC[C@]4(C)[C@H]3CC[C@]12C` (some centres undefined), for which the IC50 in the assay on Leishmania amazonensis [2] came to 1140 nM; with Leishmania amazonensis [3] it was 1000 nM; with Leishmania donovani it was 14.6 µM; in assay [4], 11.3 µM; in assay [5] it was 1030 nM; in assay [6], 32.9 µM. The Effect with Leishmania amazonensis [8] came out at 15.5%; in the assay with Leishmania amazonensis [9], 1.6%.
Regarding `CC(O)(C1CCCNC1)[C@H]1CC[C@H]2[C@@H]3CCC4C[C@@H](O[Si](C)(C)C(C)(C)C)CC[C@]4(C)[C@H]3CC[C@]12C` (some centres undefined), the IC50 with Leishmania amazonensis [2] is 1400 nM; with Leishmania amazonensis [3], 1000 nM; with Leishmania donovani, 6.4 µM; in assay [4] it was 2.5 µM; in [5], 1010 nM; in assay [6] it was 42.1 µM.
In the case of `CCC(=O)N1CCCC(C(C)(O)[C@H]2CC[C@H]3[C@@H]4CCC5C[C@@H](O)CC[C@]5(C)[C@H]4CC[C@]23C)C1` (some centres undefined), the IC50 in the assay with Leishmania donovani was determined as 37.9 µM; in assay [4], 336 µM; in assay [6] it was 64.6 µM. For the same compound, the Effect in the assay with Leishmania amazonensis [11] was determined as 49.7%; in the assay on Leishmania amazonensis [8], 11.7%.
In the case of `CC(O)(c1ccccn1)[C@H]1CC[C@H]2[C@@H]3CCC4C[C@@H](O[Si](C)(C)C(C)(C)C)CC[C@]4(C)[C@H]3CC[C@]12C` (some centres undefined), the IC50 in the assay with Leishmania amazonensis [2] was 1880 nM; in the assay on Leishmania amazonensis [3], 1000 nM; in the assay with Leishmania donovani it was greater than 59 µM; in [4] it was greater than 586 µM; in [5], 680 nM; in [6], greater than 59 µM.
As for `CCC(=O)N1CCCCC1C(C)(O)[C@H]1CC[C@H]2[C@@H]3CCC4C[C@@H](O)CC[C@]4(C)[C@H]3CC[C@]12C` (some centres undefined), the IC50 came to 23.1 µM in the assay with Leishmania donovani, 11.1 µM in assay [4] and 22.8 µM in [6]. Moreover, the Effect came to 17.7% in the assay on Leishmania amazonensis [8] and 4.4% in the assay with Leishmania amazonensis [9].
Turning to `CC(O)(c1ccncc1)[C@H]1CC[C@H]2[C@@H]3CCC4C[C@@H](O[Si](C)(C)C(C)(C)C)CC[C@]4(C)[C@H]3CC[C@]12C` (some centres undefined), the IC50 in the assay with Leishmania amazonensis [2] was 3210 nM; in the assay on Leishmania amazonensis [3], 2000 nM; in the assay on Leishmania donovani it was 15 µM; in assay [4] it was 574 µM; in assay [5], 670 nM; in assay [6], 6.1 µM.

The record behind these values is ChEMBL document CHEMBL1136803, “Azasterols as inhibitors of sterol 24-methyltransferase in Leishmania species and Trypanosoma cruzi” (J Med Chem, 2003).
